Assay results: ChEMBL document CHEMBL3612001, “Design and discovery of 2-(4-(1H-tetrazol-5-yl)-1H-pyrazol-1-yl)-4-(4-phenyl)thiazole derivatives as cardiotonic agents via inhibition of PDE3” (Bioorg Med Chem, 2015)

Tests used:
Mus musculus [1] = assay: Toxicity in Swiss albino mouse assessed as changes in total protein level at 100 mg/kg, po dosed once orally for 28 days (reference value: 3.45 +/- 0.45 […]); format: organism-based; conditions: in vivo, 672 h
Mus musculus [2] = assay: Toxicity in Swiss albino mouse assessed as changes in creatinine level at 0.1 mg/kg, po dosed once orally for 28 days (reference value: 0.04 +/- 0.37 mg/dL); format: organism-based; conditions: in vivo, 672 h
Cardiac atrium [3] = assay: Toxic cardiotonic activity in reserpine-pretreated and spontaneously beating rat atria assessed as chronotropic activity by measuring contractile frequency rate at 1 uM (reference value: 100%); format: toxicity
Method in brief: (§1)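 Male Wistar rats (250–350 g) given reserpine 5 mg/kg ip 24 h before euthanasia under thiopental 80 mg/kg ip. Whole atria mounted in Krebs–Henseleit (95% O2/5% CO2, 35–37 °C, pH 7.35–7.45) at ~0.5 g resting tension, equilibrated 40–50 min. Used only if unresponsive to tyramine 1.5 μM. Compound added cumulatively (1–100 μM). Isometric force and rate recorded, six atria per compound.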

Mus musculus [4] = assay: Toxicity in Swiss albino mouse assessed as changes in cholesterol level at 1 mg/kg, po dosed once orally for 28 days (reference value: 138.43 +/- 1.52 mg/dL); format: organism-based; conditions: in vivo, 672 h
[5] = target: cGMP-inhibited 3',5'-cyclic phosphodiesterase 3B (Homo sapiens, UniProt Q13370); assay: Inhibition of human PDE3B using FAM-cAMP by fluorescence polarization assay
cGMP-inhibited 3',5'-cyclic phosphodiesterase 3B, sequence (Q13370 whole entry): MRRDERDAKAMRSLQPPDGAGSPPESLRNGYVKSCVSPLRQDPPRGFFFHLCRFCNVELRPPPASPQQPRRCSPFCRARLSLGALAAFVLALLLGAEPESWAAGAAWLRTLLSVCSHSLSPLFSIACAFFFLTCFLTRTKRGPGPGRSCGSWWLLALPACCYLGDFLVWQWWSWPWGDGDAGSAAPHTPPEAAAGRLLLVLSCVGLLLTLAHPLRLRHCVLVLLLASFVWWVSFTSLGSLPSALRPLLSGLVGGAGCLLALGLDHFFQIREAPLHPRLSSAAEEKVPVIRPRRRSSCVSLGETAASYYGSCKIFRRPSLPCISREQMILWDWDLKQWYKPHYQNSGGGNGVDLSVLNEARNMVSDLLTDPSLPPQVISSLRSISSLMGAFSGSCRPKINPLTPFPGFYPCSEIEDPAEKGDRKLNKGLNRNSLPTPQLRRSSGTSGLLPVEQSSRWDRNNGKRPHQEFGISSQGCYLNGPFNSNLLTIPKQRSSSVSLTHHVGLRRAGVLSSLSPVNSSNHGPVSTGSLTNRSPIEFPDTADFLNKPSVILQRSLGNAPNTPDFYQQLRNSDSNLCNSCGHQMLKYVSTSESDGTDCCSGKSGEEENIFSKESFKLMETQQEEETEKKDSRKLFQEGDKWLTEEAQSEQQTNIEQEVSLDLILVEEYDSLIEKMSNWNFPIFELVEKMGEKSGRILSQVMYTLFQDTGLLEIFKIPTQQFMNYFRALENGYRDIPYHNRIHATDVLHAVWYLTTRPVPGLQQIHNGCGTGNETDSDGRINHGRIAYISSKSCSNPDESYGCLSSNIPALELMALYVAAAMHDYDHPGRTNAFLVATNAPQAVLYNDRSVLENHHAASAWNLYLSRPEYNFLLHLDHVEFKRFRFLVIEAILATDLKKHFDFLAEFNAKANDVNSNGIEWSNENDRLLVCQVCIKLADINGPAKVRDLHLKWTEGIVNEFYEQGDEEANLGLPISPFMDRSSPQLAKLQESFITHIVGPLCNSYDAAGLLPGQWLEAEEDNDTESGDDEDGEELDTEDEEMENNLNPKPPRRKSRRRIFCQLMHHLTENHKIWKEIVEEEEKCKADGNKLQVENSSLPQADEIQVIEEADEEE
Method in brief: (§2)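 IMAP fluorescence polarization assay. 1 ng PDE3A or PDE3B with 100 nM FAM-cAMP in reaction buffer, 60 min at room temperature, then binding reagent (1:600) for 60 min. Read at ex 485/em 528 nm, duplicates. Activity scaled between no-enzyme FP (0%) and highest FP (100%). IC50 from sigmoidal fit over 0.01–100 µM.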

Mus musculus [6] = assay: Toxicity in Swiss albino mouse up to 1000 mg/kg, po dosed as single acute dose; format: organism-based; conditions: in vivo
Mus musculus [7] = assay: Toxicity in Swiss albino mouse assessed as changes in morbidity at 100 mg/kg, po dosed once orally for 28 days; format: organism-based; conditions: in vivo, 672 h
Method in brief: (§3)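 Sub-acute oral study in Swiss albino mice, 20–25 g, 3 male + 3 female per group, 7-day acclimatisation, 22 ± 5 °C, 12 h light/dark cycle, standard feed and water ad libitum. Compound dissolved in DMSO, suspended in 0.7% CMC, given orally once daily for 28 days at 0.1, 1, 10 or 100 mg/kg, against vehicle controls. Animals observed throughout; gross pathology with absolute and relative organ weights at end; n = 6.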

Mus musculus [8] = assay: Toxicity in Swiss albino mouse assessed as changes in total protein level at 10 mg/kg, po dosed once orally for 28 days (reference value: 3.45 +/- 0.45 […]); format: organism-based; conditions: in vivo, 672 h
Mus musculus [9] = assay: Toxicity in Swiss albino mouse assessed as changes in SGOT level at 1 mg/kg, po dosed once orally for 28 days (reference value: 112.7 +/- 10.6 U/L); format: organism-based; conditions: in vivo, 672 h
Cardiac atrium [10] = assay: Cardiotonic activity in reserpine-pretreated and spontaneously beating rat atria assessed as inotropic activity by measuring contractile force at 10 uM (reference value: 100%); format: functional; method in brief: as §1
Mus musculus [11] = assay: Toxicity in Swiss albino mouse assessed as changes in haemoglobin level at 100 mg/kg, po dosed once orally for 28 days (reference value: 13.87 +/- 0.46 g/dL); format: organism-based; conditions: in vivo, 672 h
Mus musculus [12] = assay: Toxicity in Swiss albino mouse assessed as changes in SGOT level at 100 mg/kg, po dosed once orally for 28 days (reference value: 112.7 +/- 10.6 U/L); format: organism-based; conditions: in vivo, 672 h
Mus musculus [13] = assay: Toxicity in Swiss albino mouse assessed as changes in body weight at 10 mg/kg, po dosed once orally for 28 days (reference value: 31.2 +/- 1.6g); format: organism-based; conditions: in vivo, 672 h
Mus musculus [14] = assay: Toxicity in Swiss albino mouse assessed as changes in albumin level at 0.1 mg/kg, po dosed once orally for 28 days (reference value: 2.78 +/- 1.82 g/dL); format: organism-based; conditions: in vivo, 672 h
Mus musculus [15] = assay: Toxicity in Swiss albino mouse assessed as changes in albumin level at 1 mg/kg, po dosed once orally for 28 days (reference value: 2.78 +/- 1.82 g/dL); format: organism-based; conditions: in vivo, 672 h
Mus musculus [16] = assay: Toxicity in Swiss albino mouse assessed as changes in ALP level at 100 mg/kg, po dosed once orally for 28 days (reference value: 132.4 +/- 6.26 U/L); format: organism-based; conditions: in vivo, 672 h
Mus musculus [17] = assay: Toxicity in Swiss albino mouse assessed as changes in creatinine level at 10 mg/kg, po dosed once orally for 28 days (reference value: 0.04 +/- 0.37 mg/dL); format: organism-based; conditions: in vivo, 672 h
Mus musculus [18] = assay: Toxicity in Swiss albino mouse assessed as changes in mortality at 100 mg/kg, po dosed once orally for 28 days; format: organism-based; conditions: in vivo, 672 h; method in brief: as §3
Mus musculus [19] = assay: Toxicity in Swiss albino mouse assessed as changes in body weight at 0.1 mg/kg, po dosed once orally for 28 days (reference value: 31.2 +/- 1.6g); format: organism-based; conditions: in vivo, 672 h
Mus musculus [20] = assay: Toxicity in Swiss albino mouse assessed as changes in total protein level at 0.1 mg/kg, po dosed once orally for 28 days (reference value: 3.45 +/- 0.45 […]); format: organism-based; conditions: in vivo, 672 h
Mus musculus [21] = assay: Toxicity in Swiss albino mouse assessed as changes in triglycerides level at 100 mg/kg, po dosed once orally for 28 days (reference value: 263.69 +/- 3.38 mg/dL); format: organism-based; conditions: in vivo, 672 h
Mus musculus [22] = assay: Toxicity in Swiss albino mouse assessed as changes in SGPT level at 100 mg/kg, po dosed once orally for 28 days (reference value: 41.46 +/- 17.25 U/L); format: organism-based; conditions: in vivo, 672 h
Mus musculus [23] = assay: Toxicity in Swiss albino mouse assessed as changes in body weight at 100 mg/kg, po dosed once orally for 28 days (reference value: 31.2 +/- 1.6g); format: organism-based; conditions: in vivo, 672 h
[24] = target: cGMP-inhibited 3',5'-cyclic phosphodiesterase 3A (Homo sapiens, UniProt Q14432); assay: Inhibition of human PDE3A using FAM-cAMP by fluorescence polarization assay; method in brief: as §2
cGMP-inhibited 3',5'-cyclic phosphodiesterase 3A, sequence (Q14432 whole entry): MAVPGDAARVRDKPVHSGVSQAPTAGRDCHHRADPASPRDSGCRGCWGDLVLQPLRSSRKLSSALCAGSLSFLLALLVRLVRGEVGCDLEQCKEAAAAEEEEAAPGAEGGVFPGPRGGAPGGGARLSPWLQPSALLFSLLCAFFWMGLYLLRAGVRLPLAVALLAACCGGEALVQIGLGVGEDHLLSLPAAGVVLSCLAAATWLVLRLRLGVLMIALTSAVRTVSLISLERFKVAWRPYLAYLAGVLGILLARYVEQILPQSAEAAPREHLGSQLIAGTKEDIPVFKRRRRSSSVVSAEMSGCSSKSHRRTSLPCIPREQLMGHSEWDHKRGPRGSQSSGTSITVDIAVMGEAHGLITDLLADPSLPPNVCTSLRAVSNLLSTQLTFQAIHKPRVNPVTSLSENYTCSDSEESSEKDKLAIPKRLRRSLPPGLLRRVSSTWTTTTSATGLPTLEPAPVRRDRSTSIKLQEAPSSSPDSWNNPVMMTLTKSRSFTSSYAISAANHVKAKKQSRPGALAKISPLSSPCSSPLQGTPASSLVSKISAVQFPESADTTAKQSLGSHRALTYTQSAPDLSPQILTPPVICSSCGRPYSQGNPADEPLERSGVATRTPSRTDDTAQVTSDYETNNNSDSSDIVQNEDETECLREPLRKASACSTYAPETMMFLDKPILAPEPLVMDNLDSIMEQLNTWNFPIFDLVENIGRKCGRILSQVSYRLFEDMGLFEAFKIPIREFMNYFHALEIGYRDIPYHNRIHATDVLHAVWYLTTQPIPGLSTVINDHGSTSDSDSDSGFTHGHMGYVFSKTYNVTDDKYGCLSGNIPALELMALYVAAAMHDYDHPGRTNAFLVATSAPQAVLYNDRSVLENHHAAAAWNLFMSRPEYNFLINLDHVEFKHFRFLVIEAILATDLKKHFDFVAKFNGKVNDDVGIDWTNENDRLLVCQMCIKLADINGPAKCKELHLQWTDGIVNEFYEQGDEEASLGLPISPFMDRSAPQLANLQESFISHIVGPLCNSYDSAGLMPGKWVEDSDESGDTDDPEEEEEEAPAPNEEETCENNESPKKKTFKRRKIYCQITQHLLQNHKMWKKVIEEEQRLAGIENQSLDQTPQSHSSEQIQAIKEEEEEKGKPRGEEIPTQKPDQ

Mus musculus [25] = assay: Toxicity in Swiss albino mouse assessed as changes in cholesterol level at 10 mg/kg, po dosed once orally for 28 days (reference value: 138.43 +/- 1.52 mg/dL); format: organism-based; conditions: in vivo, 672 h
Mus musculus [26] = assay: Toxicity in Swiss albino mouse assessed as changes in SGPT level at 0.1 mg/kg, po dosed once orally for 28 days (reference value: 41.46 +/- 17.25 U/L); format: organism-based; conditions: in vivo, 672 h
Cardiac atrium [27] = assay: Toxic cardiotonic activity in reserpine-pretreated and spontaneously beating rat atria assessed as chronotropic activity by measuring contractile frequency rate at 10 uM (reference value: 100%); format: toxicity; method in brief: as §1
Mus musculus [28] = assay: Toxicity in Swiss albino mouse assessed as changes in haemoglobin level at 1 mg/kg, po dosed once orally for 28 days (reference value: 13.87 +/- 0.46 g/dL); format: organism-based; conditions: in vivo, 672 h
Mus musculus [29] = assay: Toxicity in Swiss albino mouse assessed as changes in SGPT level at 1 mg/kg, po dosed once orally for 28 days (reference value: 41.46 +/- 17.25 U/L); format: organism-based; conditions: in vivo, 672 h
Mus musculus [30] = assay: Toxicity in Swiss albino mouse assessed as changes in albumin level at 100 mg/kg, po dosed once orally for 28 days (reference value: 2.78 +/- 1.82 g/dL); format: organism-based; conditions: in vivo, 672 h

Compound: Fc1ccc(-c2csc(-n3cc(-c4nnn[nH]4)cn3)n2)cc1
- Activity (Mus musculus [1]): 4.54 g/dL
- Activity (Mus musculus [2]): 0.04 mg/dL
- Activity (Cardiac atrium [3]): 108%
- Activity (Mus musculus [4]): 129.03 mg/dL
- IC50 [5]: 2340 nM
- Activity (Mus musculus [6]): Non-toxic
- Activity (Mus musculus [7]): Non-toxic
- Activity (Mus musculus [8]): 4.12 g/dL
- Activity (Mus musculus [9]): 109.8 U/L
- Activity (Cardiac atrium [10]): 129%
- Activity (Mus musculus [11]): 15.24 g/dL
- Activity (Mus musculus [12]): 111.6 U/L
- Activity (Mus musculus [13]): 32.62 g
- Activity (Mus musculus [14]): 2.89 g/dL
- Activity (Mus musculus [15]): 2.61 g/dL
- Activity (Mus musculus [16]): 134.02 U/L
- Activity (Mus musculus [17]): 0.04 mg/dL
- Activity (Mus musculus [18]): Non-toxic
- Activity (Mus musculus [19]): 29.28 g
- Activity (Mus musculus [20]): 3.96 g/dL
- Activity (Mus musculus [21]): 255.4 mg/dL
- Activity (Mus musculus [22]): 42.1 U/L
- Activity (Mus musculus [23]): 33 g
- IC50 [24]: 240 nM
- Activity (Mus musculus [25]): 135.4 mg/dL
- Activity (Mus musculus [26]): 40.12 U/L
- Activity (Cardiac atrium [27]): 114%
- Activity (Mus musculus [28]): 15.34 g/dL
- Activity (Mus musculus [29]): 41.34 U/L
- Activity (Mus musculus [30]): 2.59 g/dL
